This is an account of results in ChEMBL document CHEMBL1137444, “Thiazole-diamides as potent gamma-secretase inhibitors” (Bioorg Med Chem Lett, 2007).

The target in test [1] is Gamma-secretase. Kind of test: Inhibition of gamma secretase C100Flag cleavaging activity in HeLa cell membranes assessed as M-amyloid beta-40 production by cell free assay. Details: species or system Homo sapiens. The procedure, abridged: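 IC50 taken as the geometric mean of at least two experiments, each run with six data points.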
Test [2] deals with Gamma-secretase. The test can be described thus: Inhibition of gamma secretase activity in human H4 cells transfected with APP695 mutant assessed as beta amyloid(1-40) production by whole cell assay. It counts as cell-based. A digest of the protocol: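 Cells were plated at about 30,000 per well and left to attach for about 6 h at 37 °C. They were then washed to clear secreted Aβ and given fresh medium containing compound for overnight incubation at 37 °C. Secreted Aβ in the harvested medium was measured by immunoassay. IC50 is the geometric mean of at least two experiments, six data points each.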

Bounds are passed on as bounds.

One may read the IC50 as the concentration needed to halve the response being measured.

On to `CCC[C@H](NC(=O)Cc1cc(F)cc(F)c1)C(=O)Nc1nc(C)c(C(C)N(C)C)s1` (stereo partly specified), for which the IC50 turned out to be 28.3 nM on Gamma-secretase [1] and 39.7 nM at Gamma-secretase [2].
Take `CCC[C@H](NC(=O)Cc1cc(F)cc(F)c1)C(=O)Nc1nc(C)c(C(C)NCC(F)(F)F)s1` (stereo partly specified): the concentration for half-maximal inhibition (IC50) at Gamma-secretase [1] was 10 nM; on Gamma-secretase [2], 4.5 nM.
Turning to `CCC[C@H](NC(=O)Cc1cc(F)cc(F)c1)C(=O)Nc1ncc(C(O)(CC)CC)s1`, the 50% inhibitory concentration (IC50) at Gamma-secretase [1] worked out at 1 nM; at Gamma-secretase [2] it was 1.2 nM.
With `CCC[C@H](NC(=O)Cc1cc(F)cc(F)c1)C(=O)Nc1ncc(C(C)NCC(C)(C)C)s1` (stereo partly specified), the IC50 was determined as 134 nM at Gamma-secretase [1] and 231 nM on Gamma-secretase [2].
Regarding `CCC[C@H](NC(=O)Cc1cc(F)cc(F)c1)C(=O)Nc1ncc(C(C)C)s1`, the results for the IC50 on Gamma-secretase [1] and on Gamma-secretase [2] were 30 nM and 5.1 nM, respectively.
Turning to `CCC[C@H](NC(=O)[C@@H](O)c1ccccc1)C(=O)Nc1ncc(C(O)(CC)CC)s1`, the results for the IC50 at Gamma-secretase [1] and at Gamma-secretase [2] were 2.8 nM and 2.2 nM, respectively.
Regarding `CCC[C@H](NC(=O)Cc1cc(F)cc(F)c1)C(=O)Nc1ncc(CN2CCOCC2)s1`, the values for the half-maximal inhibitory concentration (IC50) at Gamma-secretase [1] and on Gamma-secretase [2] were 30 nM and 12.7 nM, respectively.
Regarding `CCC[C@H](NC(=O)Cc1cc(F)cc(F)c1)C(=O)Nc1ncc(C(C)CC(C)(C)C)s1` (stereo partly specified), the IC50 on Gamma-secretase [1] is 64.8 nM; at Gamma-secretase [2], 1.6 nM.
Turning to `CCC[C@H](NC(=O)Cc1cc(F)cc(F)c1)C(=O)Nc1ncc(C(C)N2CCOCC2)s1` (stereo partly specified), the IC50 at Gamma-secretase [1] came to 3.8 nM; on Gamma-secretase [2], 2.4 nM.
As to `CCC[C@H](NC(=O)Cc1cc(F)cc(F)c1)C(=O)Nc1nc(C)c(C(C)=O)s1`, the values for the half-maximal inhibitory concentration (IC50) on Gamma-secretase [1] and on Gamma-secretase [2] were 20 nM and 27.7 nM, respectively.
On to `CCC[C@H](NC(=O)Cc1cc(F)cc(F)c1)C(=O)Nc1nc(C)c(C(C)NCCC(C)C)s1` (stereo partly specified), for which the IC50 on Gamma-secretase [1] amounted to 5 nM; at Gamma-secretase [2] it was 2 nM.
For `CCC[C@H](NC(=O)Cc1cc(F)cc(F)c1)C(=O)Nc1nc(C)c(CC)s1`, in that order: 30 nM and 12.9 nM.
`CCC[C@H](NC(=O)CCc1cc(F)cc(F)c1)C(=O)Nc1ncc(C(C)CCCC(C)(C)OC)s1` (stereo partly specified): the half-inhibitory concentration (IC50) worked out at 10 nM at Gamma-secretase [1] and 0.14 nM at Gamma-secretase [2].
The like results for `CCC[C@H](NC(=O)Cc1cc(F)cc(F)c1)C(=O)Nc1nc(C)c(C(C)NCCC(C)(C)C)s1` (stereo partly specified) were, in that order, 5.9 nM and 2 nM.
As for `CCC[C@H](NC(=O)[C@@H](O)C(C)(C)C)C(=O)Nc1ncc(C(C)CCCC(C)(C)OC)s1` (stereo partly specified), the IC50 at Gamma-secretase [1] stood at 13 nM; on Gamma-secretase [2], 0.43 nM.
For the compound `CCC[C@H](NC(=O)Cc1cc(F)cc(F)c1)C(=O)Nc1nc(C)c(C(C)NCC)s1` (stereo partly specified), the 50% inhibitory concentration (IC50) was 155 nM on Gamma-secretase [1] and 42 nM on Gamma-secretase [2].
As to `CCC[C@H](NC(=O)Cc1cc(F)cc(F)c1)C(=O)Nc1nc(C)c(C(C)NCC(C)C)s1` (stereo in doubt; 34b), the 50% inhibitory concentration (IC50) at Gamma-secretase [1] stood at 33 nM; at Gamma-secretase [2], 31.6 nM.
The like results for `CC[C@H](NC(=O)CCc1cc(F)cc(F)c1)C(=O)Nc1ncc([C@H](C)CCCC(C)(C)OC)s1` were, in that order, 727 nM and 81.5 nM.
The like results for `COC(C)(C)CCCC(C)c1cnc(NC(=O)[C@H](C)NC(=O)CCc2cc(F)cc(F)c2)s1` (stereo partly specified) were, in that order, 30 nM and 0.22 nM.
Consider `CCC[C@H](NC(=O)Cc1cc(F)cc(F)c1)C(=O)Nc1nc(C)c(C(C)NCC(C)C)s1` (stereo in doubt; 34a), for which the IC50 is 3.1 nM at Gamma-secretase [1] and 2.5 nM on Gamma-secretase [2].
Take `CCC[C@H](NC(=O)[C@@H](O)c1cc(F)cc(F)c1)C(=O)Nc1ncc(C(CC)CC)s1`: the IC50 at Gamma-secretase [1] turned out to be 6.2 nM; at Gamma-secretase [2] it was 0.3 nM.
With `CC[C@H](NC(=O)CCc1cc(F)cc(F)c1)C(=O)Nc1ncc(C(C)CCCC(C)(C)OC)s1` (stereo partly specified), the concentration for half-maximal inhibition (IC50) on Gamma-secretase [1] was found to be 13.6 nM; at Gamma-secretase [2], 0.08 nM.
With `CCC[C@H](NC(=O)Cc1cc(F)cc(F)c1)C(=O)Nc1ncc(C(C)NC(C)C)s1` (stereo partly specified), the IC50 on Gamma-secretase [1] is 42.4 nM; at Gamma-secretase [2] it was 29.8 nM.
Take `CC[C@H](NC(=O)CCc1cc(F)cc(F)c1)C(=O)Nc1ncc([C@@H](C)CCCC(C)(C)OC)s1`: the half-maximal inhibitory concentration (IC50) on Gamma-secretase [1] was found to be 30 nM; on Gamma-secretase [2], 0.1 nM.
Regarding `CCC[C@H](NC(=O)CCc1cc(F)cc(F)c1)C(=O)Nc1ncc(C(C)CCCC(C)(C)O)s1` (stereo partly specified), the half-inhibitory concentration (IC50) is 6 nM on Gamma-secretase [1] and 0.05 nM on Gamma-secretase [2].
On to `CCCCNC(C)c1sc(NC(=O)[C@H](CCC)NC(=O)Cc2cc(F)cc(F)c2)nc1C` (stereo partly specified), for which the IC50 worked out at 7.1 nM on Gamma-secretase [1] and 3.7 nM on Gamma-secretase [2].
Take `CCC[C@H](NC(=O)Cc1cc(F)cc(F)c1)C(=O)Nc1nc(C)c(C(C)NC)s1` (stereo partly specified): the IC50 at Gamma-secretase [1] came to 51.8 nM; on Gamma-secretase [2] it was 50.5 nM.
In the case of `CCC[C@H](NC(=O)Cc1cc(F)cc(F)c1)C(=O)Nc1ncc(C(C)N2CCCC2)s1` (stereo partly specified), the results for the IC50 at Gamma-secretase [1] and at Gamma-secretase [2] were 10 nM and 10.6 nM, respectively.
The like results for `CCC[C@H](NC(=O)Cc1cc(F)cc(F)c1)C(=O)Nc1ncc(C(C)N[C@H](C(=O)OC)C(C)C)s1` (stereo partly specified) were, in that order, 4 nM and 0.7 nM.
Consider `CCC[C@H](NC(=O)Cc1cc(F)cc(F)c1)C(=O)Nc1nc(C)c(C(C)N2CCN(C)CC2)s1` (stereo partly specified), for which the 50% inhibitory concentration (IC50) came to 28.3 nM on Gamma-secretase [1] and 26.1 nM at Gamma-secretase [2].
For `CCC[C@H](NC(=O)Cc1cc(F)cc(F)c1)C(=O)Nc1nc(C)c(C)s1`, in that order: 141 nM and 94.1 nM.
Regarding `CCCNC(C)c1cnc(NC(=O)[C@H](CCC)NC(=O)Cc2cc(F)cc(F)c2)s1` (stereo partly specified), the values for the IC50 on Gamma-secretase [1] and on Gamma-secretase [2] were 15.9 nM and 10.1 nM, respectively.
Regarding `CCC[C@H](NC(=O)[C@@H](O)C(C)C)C(=O)Nc1ncc([C@H](C)CCCC(C)(C)OC)s1`, the half-maximal inhibitory concentration (IC50) came to 9 nM on Gamma-secretase [1] and 7.49 nM at Gamma-secretase [2].
`CCC[C@H](NC(=O)Cc1cc(F)cc(F)c1)C(=O)Nc1ncc(C(C)NCCC(C)(C)C)s1` (stereo partly specified): the half-inhibitory concentration (IC50) on Gamma-secretase [1] is 2.7 nM; at Gamma-secretase [2], 1.2 nM.
For the compound `CCCC(CCC)c1cnc(NC(=O)[C@H](CCC)NC(=O)Cc2cc(F)cc(F)c2)s1`, the 50% inhibitory concentration (IC50) was less than 34.6 nM on Gamma-secretase [1] and 0.8 nM on Gamma-secretase [2].
In the case of `CCC[C@H](NC(=O)Cc1cc(F)cc(F)c1)C(=O)Nc1ncc(C(C)NCc2ccccc2)s1` (stereo partly specified), the figures for the half-inhibitory concentration (IC50) on Gamma-secretase [1] and on Gamma-secretase [2] were 3 nM and 1.4 nM, respectively.
The like results for `CCC[C@H](NC(=O)Cc1cc(F)cc(F)c1)C(=O)Nc1ncc(C(C)NCCC(C)C)s1` (stereo partly specified) were, in that order, 2.6 nM and 1.2 nM.
As for `CCCCNC(C)c1cnc(NC(=O)[C@H](CCC)NC(=O)Cc2cc(F)cc(F)c2)s1` (stereo partly specified), the IC50 on Gamma-secretase [1] turned out to be 6 nM; at Gamma-secretase [2], 2 nM.
In the case of `CCC[C@H](NC(=O)Cc1cc(F)cc(F)c1)C(=O)Nc1ncc(C(C)NCC(C)C)s1` (stereo partly specified), the IC50 on Gamma-secretase [1] and on Gamma-secretase [2] was 4.2 nM throughout.
With `CCC[C@H](NC(=O)Cc1cc(F)cc(F)c1)C(=O)Nc1ncc(C(CC)CC)s1`, the half-maximal inhibitory concentration (IC50) at Gamma-secretase [1] stood at 26.3 nM; on Gamma-secretase [2], 2.2 nM.
On to `CCC[C@H](NC(=O)C(=O)C(C)(C)C)C(=O)Nc1ncc(C(C)C)s1`, for which the half-inhibitory concentration (IC50) was 116 nM on Gamma-secretase [1] and 16.8 nM on Gamma-secretase [2].
Consider `CCC[C@H](NC(=O)[C@@H](O)C(C)(C)C)C(=O)Nc1ncc([C@@H](C)CCCC(C)(C)OC)s1`, for which the concentration for half-maximal inhibition (IC50) on Gamma-secretase [1] was found to be 10 nM; at Gamma-secretase [2], 0.11 nM.
With `CCC[C@H](NC(=O)Cc1cc(F)cc(F)c1)C(=O)Nc1ncc(CNCC)s1`, the figures for the IC50 on Gamma-secretase [1] and on Gamma-secretase [2] were 63.2 nM and 104 nM, respectively.
For `CCC[C@H](NC(=O)[C@H](O)c1ccccc1)C(=O)Nc1ncc(C(O)(CC)CC)s1`, the IC50 at Gamma-secretase [1] was 141 nM; at Gamma-secretase [2], 183 nM.
As to `CCC[C@H](NC(=O)[C@@H](O)C(C)(C)C)C(=O)Nc1ncc(C(C)CCCC(C)(C)O)s1` (stereo partly specified), the half-maximal inhibitory concentration (IC50) at Gamma-secretase [1] amounted to 7.4 nM; at Gamma-secretase [2], 0.22 nM.
In the case of `CCC[C@H](NC(=O)[C@@H](O)C(C)C)C(=O)Nc1ncc([C@@H](C)CCCC(C)(C)OC)s1`, the IC50 on Gamma-secretase [1] was 9 nM; at Gamma-secretase [2], 0.3 nM.
For `CCC[C@H](NC(=O)[C@@H](O)C(C)(C)C)C(=O)Nc1ncc(C(C)C)s1`, in that order: 45.1 nM and 20.1 nM.
For `CCCCN(CC)Cc1cnc(NC(=O)[C@H](CCC)NC(=O)Cc2cc(F)cc(F)c2)s1`, in that order: 30 nM and 12.7 nM.
Turning to `CCC[C@H](NC(=O)[C@@H](O)C(C)(C)C)C(=O)Nc1ncc(C(C)(C)O)s1`, the half-maximal inhibitory concentration (IC50) at Gamma-secretase [1] turned out to be 94.9 nM; on Gamma-secretase [2], 37.3 nM.
Consider `CCC[C@H](NC(=O)[C@@H](O)C(C)C)C(=O)Nc1ncc(C(C)CCCC(C)(C)OC)s1` (stereo partly specified), for which the IC50 stood at 5.9 nM at Gamma-secretase [1] and 0.3 nM on Gamma-secretase [2].
For `CCC[C@H](NC(=O)Cc1cc(F)cc(F)c1)C(=O)Nc1nc(C)c(C(C)NCC(C)C)s1` (stereo in doubt; 34), in that order: 10 nM and 4.8 nM.
Take `CCC[C@H](NC(=O)Cc1cc(F)cc(F)c1)C(=O)Nc1ncc(CN)s1`: the IC50 is 200 nM at Gamma-secretase [1] and 93 nM on Gamma-secretase [2].
As for `CCC[C@H](NC(=O)[C@@H](O)C(C)(C)C)C(=O)Nc1ncc([C@H](C)CCCC(C)(C)OC)s1`, the 50% inhibitory concentration (IC50) at Gamma-secretase [1] was found to be 9.9 nM; at Gamma-secretase [2] it was 1.14 nM.
